{"source": "ChEMBL document CHEMBL1124093", "about": "“Peptide derivatives of primaquine as potential antimalarial agents” (J Med Chem, 1988)", "key": {"[1]": {"tested_on": "Mus musculus", "test": "Antimalarial activity against Plasmodium berghei in mice (Mus musculus) at 640 mg/kg measured as number of toxic deaths occurring on days 2-5 after infection", "format": "ADME, organism-based", "design": "dose 640 mg/kg", "conditions": "in vivo", "method_in_brief": "(§1)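 Mice infected with blood-induced P. berghei, five animals per group, run by the Osdene et al. method. Doses are expressed as mg primaquine diphosphate/kg. The read-out is the number of deaths attributed to toxicity occurring on days 2-5 after infection.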"}, "[2]": {"tested_on": "Mus musculus", "test": "Antimalarial activity against Plasmodium berghei in mice (Mus musculus) at 160 mg/kg measured as number of toxic deaths occurring on days 2-5 after infection", "format": "ADME, organism-based", "design": "dose 160 mg/kg", "conditions": "in vivo", "method_in_brief": "as §1"}, "[3]": {"tested_on": "Mus musculus", "test": "Antimalarial activity against Plasmodium berghei in mice (Mus musculus) at 320 mg/kg measured as number of toxic deaths occurring on days 2-5 after infection", "format": "ADME, organism-based", "design": "dose 320 mg/kg", "conditions": "in vivo", "method_in_brief": "as §1"}, "[4]": {"tested_on": "Plasmodium cynomolgi", "test": "Antimalarial activity against Plasmodium cynomolgi in Rhesus monkeys (Macaca mulatta) at 0.316 mg/kg; cured 0 of 2", "format": "functional"}, "[5]": {"tested_on": "Mus musculus", "test": "Antimalarial activity against Plasmodium berghei in rodent at 80 mg/Kg measured as mean survival time over control (Delta MST)", "format": "functional"}, "[6]": {"tested_on": "Plasmodium cynomolgi", "test": "Antimalarial activity against Plasmodium cynomolgi in Rhesus monkeys (Macaca mulatta) at 1 mg/kg; cured 1 of 2"}}}
{"smiles": "COc1cc(NC(C)CCCN)c2ncccc2c1", "note": "(stereo unspecified) [PRIMAQUINE]", "values": [{"measurement": "Toxic deaths", "setting": "[1]", "result": 5}, {"measurement": "Toxic deaths", "setting": "[2]", "result": 2}, {"measurement": "Toxic deaths", "setting": "[3]", "result": 5}, {"measurement": "Cures", "setting": "[4]", "result": 0}, {"measurement": "Delta MST", "setting": "[5]", "result": 9}, {"measurement": "Cures", "setting": "[6]", "result": 1}]}
